From ChEMBL document CHEMBL5150073, “Photocaged DNA-Binding Photosensitizer Enables Photocontrol of Nuclear Entry for Dual-Targeted Photodynamic Therapy” (J Med Chem, 2022) come the findings set out here.

The source made the active and inactive calls. The calls are words filed in the database; no cut-off is given here.

Series [1] relates to MCF7. As to the kind of experiment: Photocytotoxicity against human MCF7 cells cultured as 3D spheroids assessed as fold reduction in diameter of tumor spheroid size at 10 uM incubated for 1 hr followed by washout and irradiation with 480 nm 2.3 J/cm^2 light for 15 mins with 8 J/cm^2 UV irradiation for 5 mins and incubated overnight by cell viability imaging kit based assay.
Series [2] in a line: Stability of compound in human HeLa cells assessed as esterase-mediated 3-bromo-2-(4-carbamimidoylphenyl)-1H-indole-6-carboxamidine release by measuring cyan fluorescence at 2 uM incubated for 1 hr followed by compound washout and further incubated for 1 hr on heated microscopic stage by DAPI filter based fluorescence analysis. The class given is ADME, cell-based. Put shortly:
(§1)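 Cells incubated with compound (2 μM) for 1 h, washed once with PBS, then kept a further 1 h in the dark on a heated microscope stage. Nuclear cyan fluorescence imaged with the DAPI filter set at 0 h and 2 h time points.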

Series [3] can be described thus: Photorelease activity in PBS at pH 7.4 assessed as 3-bromo-2-(4-carbamimidoylphenyl)-1H-indole-6-carboxamidine release by measuring time at when peak observed at 50 uM in presence of CT-DNA illuminated with 3.1 J/cm^2 480 nm illumination for 20 mins by RP-HPLC analysis. The class given is functional. The procedure, abridged: (§2)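 Samples at 50 μM in PBS pH 7.4 were either kept 3 h at 37 °C in the dark or illuminated 20 min at 480 nm (450–495 nm filter, 3.1 J cm⁻²). Analysed by RP-HPLC on a C18 analytical column with absorbance at 345 nm; retention times recorded. n = 2 independent samples.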

The nature of series [4]: Stability of compound in human A549 cells assessed as esterase-mediated 3-bromo-2-(4-carbamimidoylphenyl)-1H-indole-6-carboxamidine release by measuring cyan fluorescence at 2 uM incubated for 1 hr followed by compound washout and further incubated for 1 hr on heated microscopic stage by DAPI filter based fluorescence analysis. To be noted: a549, 1 h. Type of series: ADME, cell-based. Put shortly: as §1

In another series the test system is Calf thymus DNA. As to the kind of experiment: Binding affinity to calf thymus DNA assessed as reduction in absorbance spectra at 20 uM by fluorescence based analysis. Particulars: Bos taurus. The class given is nucleic-acid assay.
Series [5] in a line: Selectivity index, ratio of CC50 for photocytotoxicity against human MCF7 cells irradiated with 480 nm 2.3 J/cm^2 light to CC50 for photocytotoxicity against human MCF7 cells irradiated with 480 nm 2.3 J/cm^2 light and 8 J/cm^2 UV irradiation. The class given is functional. Put shortly: (§3)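 Cells (MCF7, A549, HeLa) incubated 1 h with compound (BB probes 0–32 μM, Br-DAPI 0–64 μM) and washed once. Light arms: 480 nm (15 min, 2.3 J cm⁻²) with or without UV (5 min, 8.0 J cm⁻²), or UV only; dark controls unilluminated. Cells kept overnight in growth medium, then MTT read 24 h post-treatment. CC50 taken relative to untreated cells. n = 3.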

Series [6] deals with MCF7. As to the kind of experiment: Photocytotoxicity against human MCF7 cells assessed as cell death by measuring increase in green fluorescence incubated for 1 hr followed by washout and irradiated with 480 nm 2.3 J/cm^2 light for 15 mins with 48 J 780 nm 2P laser light for 30 seconds and further incubated for 2 hrs by cell viability imaging kit based assay. The class given is functional. Particulars: dose 0-8 µM, DDE = dose-dependent effect. Put shortly:
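MCF7 cells given compound at 4 μM. Illuminated with 480 nm light (15 min, 2.3 J cm⁻²) plus 780 nm two-photon laser (30 s, 48 J). Stained 2 h later with a live/dead imaging kit: green dead-cell stain (EGFP filter), blue total-cell stain (DAPI filter). n = 3.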

Series [7] concerns MCF7. As to the kind of experiment: Induction of ROS production in human MCF7 cells assessed as increase in green fluorescence signal at 3 uM irradiated with 480 nm 2.3 J/cm^2 light for 15 mins with 16 J 780 nm 2P laser light for 10 seconds by DCFH2-DA probe based analysis. Type of series: functional, cell-based. The procedure, abridged:
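MCF7 cells given compound at 3 μM and DCFH2DA (10 μM). Uncaged by 480 nm illumination (15 min, 2.3 J cm⁻²). DCF fluorescence imaged before and after 780 nm two-photon laser exposure (10 s, 16 J).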

In series [8] the test system is MCF7. Kind of series: Photorelease activity in human MCF7 cells assessed as 3-bromo-2-(4-carbamimidoylphenyl)-1H-indole-6-carboxamidine release by measuring bright cyan fluorescence in nucleus at 3 uM incubated for 1 hr followed by illumination with 1.6 J/cm^2 for 10 mins by DAPI filter based analysis. Type of series: ADME, cell-based. To be noted: mcf7, 1.167 h, time 70 min. The procedure, abridged:
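MCF7 cells given compound (3 μM) for 1 h, washed once with PBS, imaged. DAPI filter set (ex 350–405, em 415–470 nm) used for Br-DAPI cyan signal; EGFP filter set (ex 450–495, em 500–550 nm) used for WinterGreen green signal. Cells imaged dark, then after 480 nm illumination (10 min, 1.6 J cm⁻²).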

Series [9] relates to MCF7. As to the kind of experiment: Photocytotoxicity against human MCF7 cells assessed as reduction in cell viability incubated for 1 hr followed by washout and irradiation with 480 nm 2.3 J/cm^2 light for 15 mins and measured after 24 hrs by MTT assay. Particulars: MCF7, light or radiation study. Type of series: functional. Put shortly: as §3
For orientation: Formazan colour is commonly taken as a measure of viable cells.

Series [10] relates to MCF7. Kind of series: Photocytotoxicity against human MCF7 cells cultured as […] spheroids assessed as fold reduction in diameter of tumor spheroid size at 10 uM incubated for 1 hr followed by washout and irradiation with 480 nm 2.3 J/cm^2 light for 15 mins with 8 J/cm^2 UV irradiation for 5 mins and incubated overnight by cell viability imaging kit based assay. The class given is functional. Put shortly:
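MCF7 spheroids (~300 μm) grown in ultralow-attachment plates. Compound added to medium at 10 μM final for 1 h, then illuminated: 480 nm (15 min, 2.3 J cm⁻²), 480 nm plus UV (5 min, 8.0 J cm⁻²), or UV only. After overnight incubation, stained with a live/dead imaging kit; dead-cell green mean intensity and spheroid diameter assessed.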

The nature of series [11]: Induction of ROS production in PBS at pH 7.4 at 1 uM irradiated with 480 nm 2.3 J/cm^2 light for 15 mins with 8 J/cm^2 UV irradiation for 5 mins by DCFH2-DA probe based analysis. To be noted: time 20.0 min. Type of series: functional.
Series [12] is described as follows: Selectivity index, ratio of CC50 for photocytotoxicity against human HeLa cells irradiated with 480 nm 2.3 J/cm^2 light to CC50 for photocytotoxicity against human HeLa cells irradiated with 480 nm 2.3 J/cm^2 light and 8 J/cm^2 UV irradiation. The class given is functional. The procedure, abridged:
as §3

A further series has as its system DNA. Kind of series: Induction of DNA (unknown origin) damage in PBS at pH 7.4 assessed as double strand breaks by measuring production of small DNA fragments at 10 uM irradiated with 480 nm 2.3 J/cm^2 light for 15 mins with 8 J/cm^2 UV irradiation for 5 mins by ethidium bromide staining based agarose gel electrophoresis. Particulars: time 20.0 min. The class given is nucleic-acid assay. The procedure, abridged:
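Plasmid dsDNA (70 ng pCMV-PARP1-3xFlag-WT, 7146 bp) in PBS pH 7.4 with compound at 10 μM. Illumination: 480 nm for 15 min (2.3 J cm⁻²), then UV 365 nm lamp for 5 min (8.0 J cm⁻²). Samples denatured, run on 1% agarose gel with ethidium bromide. n = 2.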

Series [13] is described as follows: Photorelease activity in PBS at pH 7.4 assessed as 3-bromo-2-(4-carbamimidoylphenyl)-1H-indole-6-carboxamidine release by measuring increase in fluorescence intensity at 50 uM in presence of CT-DNA incubated for 3 hrs under dark condition by RP-HPLC analysis. The class given is functional. The procedure, abridged: as §2

As a reminder, the CC50 is the concentration giving 50% cytotoxicity.

As to `CC1=CC(C)=[N+]2C1=C(COC(=O)/N=C(\N)c1ccc3c(Br)c(-c4ccc(C(=N)N)cc4)[nH]c3c1)c1c(C)cc(C)n1[B-]2(C)C`, the outcome (with MCF7 [1]; in the series with Calf thymus DNA; with MCF7 [7]; in series [11]; in the series on DNA) was Active. For the same molecule, the Stability result in series [2] and in series [4] was “Stable” each time. Also, in [3], the TIME is 0.533 h. Besides, the Ratio in series [5] turned out to be 8.5; in [12], 2.2. Besides, the Activity result in the series on MCF7 [6] is “Dde”. Further, the Drug metabolism entry in the series with MCF7 [8] is listed as “Metabolite_Detected”; in [13] it was “Metabolite not detected”. Besides, the CC50 with MCF7 [9] came to 4 µM. Besides, the “fold change (FC)” value in the series with MCF7 [10] is reported as 5.
